# Measured values: ChEMBL document CHEMBL5724801, “EUbOPEN Chemogenomics Library - Multiplex” (2024)
# Values joined by “and” are separate entries in the source; they are usually repeats but may differ in a detail not shown here. Equal entries are not always repeated.
# How the values were obtained:
# U2OS = assay: Multiplex assay against U2OS; type: toxicity, cell-based; conditions: human
# Summary of the method: (§1)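 Per cents of healthy-nucleus cells form the tubulin, mitochondrial-mass and membrane-permeability phenotype values. Live cells were stained at seeding with Hoechst33342, BioTracker Green Microtubule Cytoskeleton Dye, MitoTracker Red and Annexin V Alexa Fluor 680. After compound addition they were imaged on a CQ1 microscope at 37°C and 5% CO2, and CellPathfinder machine-learning gating split them into Hoechst high-intensity objects or normal cells, normal cells into healthy, pyknosed or fragmented nuclei, and pyknosed cells into mitotic or apoptotic.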
# Fibroblast = assay: Multiplex assay against human fibroblast; type: toxicity, cell-based; summary of the method: as §1
# [1] = 12 h, 1 µM, compound concentration 1 uM
# [2] = 12 h, 10 µM, compound concentration 10 uM
# [3] = 24 h, 1 µM, compound concentration 1 uM
# [4] = 24 h, 10 µM, compound concentration 10 uM
# [5] = 48 h, 1 µM, compound concentration 1 uM
# [6] = 48 h, 10 µM, compound concentration 10 uM
smiles,measurement,setting,value
Cc1sc2c(c1C)C(c1ccc(Cl)cc1)=N[C@@H](CC(=O)NCCCCCCCCNC(=O)COc1cccc3c1C(=O)N(C1CCC(=O)NC1=O)C3=O)c1nnc(C)n1-2 (stereo not given in full),Population Apoptotic (%),U2OS; [1],93% and 87%
same,Population Healthy Nuclei (%),U2OS; [1],49% and 80%
same,Population Hoechst High Intensity Objects (%),U2OS; [1],11% and 0%
same,Population Membrane Permeable-Phenotype (%),U2OS; [1],9% and 5%
same,Population Mitochondria Different-Phenotype (%),U2OS; [1],4% and 1%
same,Population Mitotic Cells (%),U2OS; [1],6% and 12%
same,Population Normal (%),U2OS; [1],88% and 99%
same,Population Pyknosed Nuclei (%),U2OS; [1],6% and 5%
same,Population Tubulin-Different-Phenotype (%),U2OS; [1],5% and 3%
same,Total Cell Count,U2OS; [1],269 and 136
same,Population Apoptotic (%),U2OS; [2],86% and 100%
same,Population Fragmented Nuclei (%),U2OS; [2],31% and 19%
same,Population Healthy Nuclei (%),U2OS; [2],55% and 75%
same,Population Hoechst High Intensity Objects (%),U2OS; [2],5% and 0%
same,Population Mitochondria Different-Phenotype (%),U2OS; [2],4% and 12%
same,Population Mitotic Cells (%),U2OS; [2],13% and 0%
same,Population Normal (%),U2OS; [2],94% and 99%
same,Population Pyknosed Nuclei (%),U2OS; [2],13% and 4%
same,Population Tubulin-Different-Phenotype (%),U2OS; [2],0% and 12%
same,Total Cell Count,U2OS; [2],233 and 117
same,Population Apoptotic (%),U2OS; [3],100% and 92%
same,Population Healthy Nuclei (%),U2OS; [3],51% and 80%
same,Population Hoechst High Intensity Objects (%),U2OS; [3],11% and 2%
same,Population Membrane Permeable-Phenotype (%),U2OS; [3],8% and 5%
same,Population Mitochondria Different-Phenotype (%),U2OS; [3],3% and 2%
same,Population Mitotic Cells (%),U2OS; [3],0% and 7%
same,Population Normal (%),U2OS; [3],88% and 97%
same,Population Pyknosed Nuclei (%),U2OS; [3],6% and 7%
same,Population Tubulin-Different-Phenotype (%),U2OS; [3],5% and 4%
same,Total Cell Count,U2OS; [3],297 and 174
same,Population Apoptotic (%),U2OS; [4],100%
same,Population Fragmented Nuclei (%),U2OS; [4],34% and 27%
same,Population Healthy Nuclei (%),U2OS; [4],53% and 65%
same,Population Hoechst High Intensity Objects (%),U2OS; [4],8% and 0%
same,Population Mitochondria Different-Phenotype (%),U2OS; [4],5% and 9%
same,Population Mitotic Cells (%),U2OS; [4],0%
same,Population Normal (%),U2OS; [4],91% and 99%
same,Population Pyknosed Nuclei (%),U2OS; [4],12% and 7%
same,Total Cell Count,U2OS; [4],245 and 130
same,Population Apoptotic (%),U2OS; [5],91% and 90%
same,Population Fragmented Nuclei (%),U2OS; [5],35% and 12%
same,Population Healthy Nuclei (%),U2OS; [5],53% and 79%
same,Population Hoechst High Intensity Objects (%),U2OS; [5],10% and 1%
same,Population Membrane Permeable-Phenotype (%),U2OS; [5],6% and 4%
same,Population Mitochondria Different-Phenotype (%),U2OS; [5],1%
same,Population Mitotic Cells (%),U2OS; [5],8% and 9%
same,Population Normal (%),U2OS; [5],89% and 98%
same,Population Pyknosed Nuclei (%),U2OS; [5],10% and 7%
same,Population Tubulin-Different-Phenotype (%),U2OS; [5],2% and 1%
same,Total Cell Count,U2OS; [5],353 and 270
same,Population Apoptotic (%),U2OS; [6],100%
same,Population Fragmented Nuclei (%),U2OS; [6],36% and 25%
same,Population Healthy Nuclei (%),U2OS; [6],51% and 70%
same,Population Hoechst High Intensity Objects (%),U2OS; [6],7% and 2%
same,Population Membrane Permeable-Phenotype (%),U2OS; [6],9% and 10%
same,Population Mitochondria Different-Phenotype (%),U2OS; [6],4%
same,Population Mitotic Cells (%),U2OS; [6],0%
same,Population Normal (%),U2OS; [6],92% and 97%
same,Population Pyknosed Nuclei (%),U2OS; [6],12% and 4%
same,Population Tubulin-Different-Phenotype (%),U2OS; [6],4% and 7%
same,Total Cell Count,U2OS; [6],289 and 179
same,Population Apoptotic (%),Fibroblast; [1],57% and 42%
same,Population Healthy Nuclei (%),Fibroblast; [1],72% and 34%
same,Population Hoechst High Intensity Objects (%),Fibroblast; [1],3% and 6%
same,Population Mitotic Cells (%),Fibroblast; [1],42% and 57%
same,Population Normal (%),Fibroblast; [1],96% and 93%
same,Population Pyknosed Nuclei (%),Fibroblast; [1],16% and 31%
same,Population Tubulin-Different-Phenotype (%),Fibroblast; [1],25% and 66%
same,Total Cell Count,Fibroblast; [1],118 and 94
same,Population Apoptotic (%),Fibroblast; [2],54% and 44%
same,Population Fragmented Nuclei (%),Fibroblast; [2],13% and 27%
same,Population Healthy Nuclei (%),Fibroblast; [2],56% and 27%
same,Population Hoechst High Intensity Objects (%),Fibroblast; [2],11% and 17%
same,Population Membrane Permeable-Phenotype (%),Fibroblast; [2],1% and 7%
same,Population Mitochondria Different-Phenotype (%),Fibroblast; [2],19% and 26%
same,Population Mitotic Cells (%),Fibroblast; [2],45% and 55%
same,Population Normal (%),Fibroblast; [2],88% and 82%
same,Population Pyknosed Nuclei (%),Fibroblast; [2],30% and 45%
same,Population Tubulin-Different-Phenotype (%),Fibroblast; [2],50% and 69%
same,Total Cell Count,Fibroblast; [2],171 and 115
same,Population Apoptotic (%),Fibroblast; [3],56% and 65%
same,Population Fragmented Nuclei (%),Fibroblast; [3],20% and 41%
same,Population Healthy Nuclei (%),Fibroblast; [3],53% and 32%
same,Population Hoechst High Intensity Objects (%),Fibroblast; [3],10% and 3%
same,Population Mitotic Cells (%),Fibroblast; [3],44% and 35%
same,Population Normal (%),Fibroblast; [3],89% and 96%
same,Population Pyknosed Nuclei (%),Fibroblast; [3],26% and 25%
same,Population Tubulin-Different-Phenotype (%),Fibroblast; [3],25% and 72%
same,Total Cell Count,Fibroblast; [3],107 and 80
same,Population Apoptotic (%),Fibroblast; [4],67% and 44%
